Results on three molecules are retold here after ChEMBL document CHEMBL1135705, “Correlation of the antibacterial activities of cationic peptide antibiotics and cationic steroid antibiotics” (2002).

≈ marks a conversion by molar mass, not a printed value.

The subject of one experiment is Streptococcus pyogenes. As to the kind of experiment: Antibacterial activity against Gram-positive bacteria-Streptococcus pyogenes (ATCC 19615). Type of experiment: functional.
The next experiment relates to Escherichia coli. As to the kind of experiment: Antibacterial activity against Gram-negative bacteria- Escherichia coli (ATCC 25922). In kind it is functional.
The next experiment relates to Staphylococcus aureus. As to the kind of experiment: Antibacterial activity against Gram-positive bacteria -S. aureus (ATCC 25923). Type of experiment: functional.
The test system of another experiment is Salmonella typhimurium. As to the kind of experiment: Antibacterial activity against Gram-negative bacteria -Salmonella Typhimurium (ATCC 14028). In kind it is functional, Salmonella enterica subsp. enterica serovar Typhimurium. As to conditions: Salmonella enterica.
Experiment [1] can be described thus: Compound was evaluated for minimum hemolytic concentration. Type of experiment: functional. The procedure, abridged: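 Hemolysis was tested up to 200 µg/mL. Higher concentrations could not be used because of limited solubility.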

In the case of `C[C@H](CCCN(CCCN)CCCN)[C@H]1CC[C@H]2[C@@H]3[C@H](OCCCN)CC4C[C@H](OCCCN)CC[C@]4(C)[C@H]3C[C@H](OCCCN)[C@]12C` (stereo not given in full), the MIC in the experiment on Streptococcus pyogenes turned out to be 3 µg/mL (≈ 4.42 µM); against Escherichia coli it was 6.6 µg/mL (≈ 9.72 µM); in the experiment on Staphylococcus aureus, 4.6 µg/mL (≈ 6.77 µM); in the experiment on Salmonella typhimurium, 25 µg/mL (≈ 36.8 µM). The molecule also registered an MHC in experiment [1] of more than 200 µg/mL.
The like results for `C[C@H](CCCO)[C@H]1CC[C@H]2[C@@H]3[C@H](OCCCN)CC4C[C@H](OCCCN)CC[C@]4(C)[C@H]3C[C@H](OCCCN)[C@]12C` (stereo not given in full) were, in that order, 4.2 µg/mL (≈ 7.42 µM), 36 µg/mL (≈ 63.6 µM), 2 µg/mL (≈ 3.53 µM), 43 µg/mL (≈ 76 µM) and 100 µg/mL.
The like results for `C[C@H](CCCNCCCNCCCN)[C@H]1CC[C@H]2[C@@H]3[C@H](OCCCN)CC4C[C@H](OCCCN)CC[C@]4(C)[C@H]3C[C@H](OCCCN)[C@]12C` (stereo not given in full) were, in that order, 1.6 µg/mL (≈ 2.36 µM), 7.3 µg/mL (≈ 10.7 µM), 2 µg/mL (≈ 2.95 µM), 12 µg/mL (≈ 17.7 µM) and more than 200 µg/mL.

For orientation: MIC means the least concentration at which growth counts as inhibited. Lower therefore signals greater potency.
